Key:
[1] = molecular target: T1, Melanin-concentrating hormone receptor 1 (Homo sapiens, UniProt Q99705); test: Displacement of [125I]-MCH (4 to19 residues) from human MCHR1 expressed in CHO cell membranes after 1 hr by liquid scintillation counting analysis
Outline: (§1)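 Membranes from MCHR1-expressing CHO cells, homogenized in NaHCO3/EDTA with protease inhibitors, 100000g pellet held at 2 mg/mL protein in 20 mM Tris-HCl pH 7.5, 5 mM EDTA, protease inhibitors.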

[2] = molecular target: Melanin-concentrating hormone receptor 1 (Rattus norvegicus, UniProt P97639); test: Displacement of [125I]-MCH (4 to 19 residues) from rat MCHR1 expressed in CHO cell membranes after 1 hr by liquid scintillation counting analysis; outline: as §1
Chain of Melanin-concentrating hormone receptor 1 (Rattus norvegicus, UniProt P97639) (P97639 whole entry, the tested form may be a part): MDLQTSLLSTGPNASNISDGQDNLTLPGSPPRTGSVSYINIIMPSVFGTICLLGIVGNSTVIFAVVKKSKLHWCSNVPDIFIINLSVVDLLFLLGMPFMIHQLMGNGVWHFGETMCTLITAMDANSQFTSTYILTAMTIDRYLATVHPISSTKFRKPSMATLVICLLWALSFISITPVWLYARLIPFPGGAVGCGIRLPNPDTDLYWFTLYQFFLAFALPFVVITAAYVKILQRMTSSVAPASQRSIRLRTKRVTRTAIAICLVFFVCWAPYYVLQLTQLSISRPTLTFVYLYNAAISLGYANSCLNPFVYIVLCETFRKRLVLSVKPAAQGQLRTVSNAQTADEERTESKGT

Rattus norvegicus [3] = test: Anorectic activity in diet-induced obese F344/jcl rat assessed as inhibition of cumulative food intake at 1 mg/kg, po qd administered through repeated dosing for 2 weeks measured during 2 weeks of dosing relative to vehicle-treated control; type: functional; conditions: 336 h
Outline: (§2)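 Male DIO F344/Jcl rats (45 weeks old) on high-fat diet since 5 weeks of age, singly housed, habituated to oral dosing with tap water, grouped by day−1 food intake and body weight. Once-daily oral dosing in 0.5% methylcellulose at 2 mL/kg for 2 weeks, 1−3 h before dark onset, 6 rats/group. Food intake measured every 2 or 3 days; body weight change as % of initial.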

Rattus norvegicus [4] = test: Antiobesity activity in diet-induced obese F344/jcl rat assessed as reduction in body weight at 1 mg/kg, po qd administered through repeated dosing for 2 weeks measured during 2 weeks of dosing relative to vehicle-treated control; type: functional; set-up: scale not given: the % may be the effect or the level left; outline: as §2
[5] = molecular target: T1, Melanin-concentrating hormone receptor 1; type: functional, cell-based, CHO
[6] = Lipophilicity, log D of the compound at pH 7.4; type: physicochemical; conditions: buffer
Outline: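 Chromatographic HPLC method with UV detection, estimating octanol/buffer partition at pH 7.4.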

T1 sequence (Q99705 whole entry, the tested form may be a part): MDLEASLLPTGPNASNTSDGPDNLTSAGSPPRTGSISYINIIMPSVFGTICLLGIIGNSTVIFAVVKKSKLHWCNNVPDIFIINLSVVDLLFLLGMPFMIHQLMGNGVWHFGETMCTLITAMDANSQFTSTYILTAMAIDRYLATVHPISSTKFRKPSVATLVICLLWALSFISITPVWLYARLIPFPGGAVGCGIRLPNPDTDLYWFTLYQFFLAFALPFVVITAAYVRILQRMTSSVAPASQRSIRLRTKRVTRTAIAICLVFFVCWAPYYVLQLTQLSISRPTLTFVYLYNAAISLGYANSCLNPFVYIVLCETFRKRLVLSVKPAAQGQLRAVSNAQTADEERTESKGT

## Cc1c(CO)nc2ccc(-n3ccc(OCc4ccc(F)cc4)cc3=O)cn12
[1]
  IC50: > 1000 nM
[2]
  IC50: > 1000 nM

## CC(C)CC(N(C)C)C1(c2ccc(Cl)cc2)CCC1 (configuration not stated) [SIBUTRAMINE]
Rattus norvegicus [3]
  inhibition in vivo at 1 mg/kg: 21.5%
Rattus norvegicus [4]
  Activity: 3.4%

## Cc1c(C2CC2)nc2ccc(-n3ccc(OCc4ccc(C(C)C)cc4)cc3=O)cn12
[1]
  IC50: 410 nM
[2]
  IC50: 240 nM

## Cc1c(C2CC2)nc2ccc(-n3ccc(OCc4ccccc4)cc3=O)cn12
[1]
  IC50: 42 nM
[2]
  IC50: 28 nM

## Cc1c(C2CC2)nc2ccc(-n3ccc4oc(-c5ccc(Cl)cc5)cc4c3=O)cn12
[1]
  IC50: 6.8 nM
[2]
  IC50: 11 nM
[5]
  IC50: 42 nM

## Cc1c(C2CC2)nc2ccc(-n3cccc(Oc4ccc(OC(F)(F)F)cc4)c3=O)cn12
[1]
  IC50: 270 nM
[2]
  IC50: 240 nM

## Cc1c(C2CC2)nc2ccc(-n3ccc(OCc4cncnc4)cc3=O)cn12
[1]
  IC50: > 1000 nM
[2]
  IC50: > 1000 nM

## Cc1c(C2CC2)nc2ccc(-n3ccc(OCc4ccc(Cl)cc4)nc3=O)cn12
[1]
  IC50: 37 nM
[2]
  IC50: 30 nM
[6]
  logD: 2.8
[5]
  IC50: 140 nM

## Cc1c(C(=O)C2CC2)nc2ccc(-n3ccc(OCc4ccc(F)cc4)cc3=O)cn12
[1]
  IC50: > 1000 nM
[2]
  IC50: > 1000 nM

## Cc1c(C2CC2)cc2ccc(NC(=O)COc3ccc(OC(F)(F)F)cc3)cn12
[1]
  IC50: > 1000 nM
[2]
  IC50: > 1000 nM

## Cc1c(C2CC2)nc2ccc(-n3ccc(OCc4ccc(C(F)(F)F)cc4)cc3=O)cn12
[1]
  IC50: 72 nM
[2]
  IC50: 82 nM

## Cc1c(C#N)nc2ccc(-n3ccc(OCc4ccc(F)cc4)cc3=O)cn12
[1]
  IC50: > 1000 nM
[2]
  IC50: > 1000 nM

## Cc1c(C2CC2)nc2ccc(-n3ccc(OCc4cccs4)cc3=O)cn12
[1]
  IC50: 95 nM
[2]
  IC50: 130 nM

## Cc1c(C2CC2)nc2ccc(-n3ncc(OCc4ccc(Cl)cc4)cc3=O)cn12
[1]
  IC50: 92 nM
[2]
  IC50: 110 nM
[6]
  logD: 3.7

## Cc1c(C(=O)N(C)C)nc2ccc(-n3ccc(OCc4ccc(F)cc4)cc3=O)cn12
[1]
  IC50: > 1000 nM
[2]
  IC50: > 1000 nM

## Cc1c(C2CC2)nc2ccc(-n3ccc(OCc4ccsc4)cc3=O)cn12
[1]
  IC50: 25 nM
[2]
  IC50: 54 nM

## Cc1c(C2CC2)nc2ccc(-n3ccc(Oc4ccc(OC(F)(F)F)cc4)cc3=O)cn12
[1]
  IC50: > 1000 nM
[2]
  IC50: 950 nM

## Cc1c(C2CC2)nc2ccc(-n3ccc(OCc4ccc(F)cc4)cc3=O)cn12
[1]
  IC50: 47 nM
[2]
  IC50: 28 nM

## Cc1c(C2CC2)nc2ccc(-n3ccc(OCc4cccnc4)cc3=O)cn12
[1]
  IC50: > 1000 nM
[2]
  IC50: > 1000 nM
